Experimental data: ChEMBL document CHEMBL3085673, “The design of a novel series of muscarinic receptor antagonists leading to AZD8683, a potential inhaled treatment for COPD” (Bioorg Med Chem Lett, 2013)

Assays:
[1] = tested on: Cavia porcellus; experiment: Toxicity in guinea pig assessed as reduction of pilocarpine-induced salivation administered via intranasal administered for 4 hrs followed by pilocarpine challenge measured every 5 mins for 15 mins; assay type: organism-based
Procedure, shortened: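 Compound or vehicle given intranasally under halothane. At 4 h, animals were anaesthetised with urethane and the mouth dried with gauze for 5 min. Baseline saliva taken on a pre-weighed pad over 5 min. Pilocarpine 0.6 mg/kg given subcutaneously, then pads replaced every 5 min for 15 min and saliva quantified by pad weight gain.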

[2] = tested on: Cavia porcellus; experiment: Inhibition of methacholine-induced bronchoconstriction in Dunkin-Hartley guinea pig administered via intratracheal/intranasal after 48 hrs relative to control; assay type: functional
Procedure, shortened: (§1)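 Dunkin-Hartley guinea pigs dosed in 0.9% saline by intratracheal or intranasal microsprayer under halothane. At 2, 4, 24 or 48 h, animals were terminally anaesthetised with pentobarbitone and ventilated at 60 breaths/min, 2 mL tidal volume. Peak respiratory resistance measured after IV methacholine 10 μg/kg. Percent inhibition calculated against a time-matched vehicle group. For duration, dosing was at the ED80 dose, measured or predicted from trachea potency.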

[3] = tested on: Cavia porcellus; experiment: Inhibition of methacholine-induced bronchoconstriction in Dunkin-Hartley guinea pig administered via intratracheal/intranasal after 24 hrs relative to control; assay type: functional; procedure, shortened: as §1
[4] = tested on: Cavia porcellus; experiment: Inhibition of methacholine-induced bronchoconstriction in Dunkin-Hartley guinea pig administered via intratracheal/intranasal after 2 to 4 hrs relative to control; assay type: functional; details: inhaled or nasal; procedure, shortened: as §1
[5] = Therapeutic index, ratio of ED80 for methacholine-induced bronchoconstriction in Dunkin-Hartley guinea pig to EC50 for reduction of pilocarpine-induced salivation in guinea pig; assay type: organism-based, Cavia porcellus; details: in vivo, read-out: TI
[6] = Half life in guinea pig lung administered via intratracheal instillation at 1 ug/kg by HPLC-MS analysis; assay type: ADME, tissue-based, Cavia porcellus; details: inhaled or intranasal, 0.001 mg/kg
Procedure, shortened: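 Halothane-anaesthetised guinea pigs given 1 μg/kg by intratracheal instillation. Lungs collected at 0.25-24 h after barbiturate overdose, homogenised in phosphate buffer and added to ice-cold methanol. Supernatant analysed by mass spectrometry/HPLC.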

[7] = target: Muscarinic acetylcholine receptor M3 (Cavia porcellus, UniProt Q8VH26); experiment: Antagonist activity at M3 receptor in Dunkin-Hartley guinea pig trachea assessed as inhibition of methacholine-induced airway smooth muscle contraction after 1 to 4 hrs; details: read-out: pA2 (converted)
Muscarinic acetylcholine receptor M3 (Cavia porcellus, UniProt Q8VH26), sequence (Q8VH26 whole entry): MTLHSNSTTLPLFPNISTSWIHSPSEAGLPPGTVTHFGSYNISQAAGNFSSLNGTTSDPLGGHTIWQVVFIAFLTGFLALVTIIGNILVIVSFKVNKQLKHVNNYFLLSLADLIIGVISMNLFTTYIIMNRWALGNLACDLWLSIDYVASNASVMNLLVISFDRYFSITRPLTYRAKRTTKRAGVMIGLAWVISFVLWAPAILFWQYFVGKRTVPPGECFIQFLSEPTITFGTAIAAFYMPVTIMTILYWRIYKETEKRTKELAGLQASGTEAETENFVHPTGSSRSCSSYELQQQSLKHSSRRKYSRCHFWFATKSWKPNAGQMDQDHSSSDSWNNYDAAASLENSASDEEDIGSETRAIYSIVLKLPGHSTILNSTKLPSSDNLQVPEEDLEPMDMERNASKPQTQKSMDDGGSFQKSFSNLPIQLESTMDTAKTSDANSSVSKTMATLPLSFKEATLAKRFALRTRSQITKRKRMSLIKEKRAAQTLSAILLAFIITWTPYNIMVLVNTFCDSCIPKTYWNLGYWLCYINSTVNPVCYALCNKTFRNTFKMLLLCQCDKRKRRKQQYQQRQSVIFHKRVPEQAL
Procedure, shortened: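 Isolated guinea pig tracheal rings equilibrated 1 h, re-tensioned to 1 g, primed with methacholine, then a cumulative methacholine curve (3 × 10^-9 to 3 × 10^-5 M). Vehicle or compound equilibrated 1 or 4 h before a second curve (3 × 10^-9 to 1 × 10^-3 M final). Isometric force as % of curve-1 maximum. pA2 calculated from vehicle and test A50 values; n = 2.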

[8] = Plasma protein binding in human; assay type: ADME, cell-free; details: read-out: PPB (converted)
[9] = target: Muscarinic acetylcholine receptor M3 (Homo sapiens, UniProt P20309); experiment: Displacement of [3H]NMS from recombinant human M3 receptor expressed in CHO-K1 cells after 16 hrs by SPA method; assay type: cell-based
Muscarinic acetylcholine receptor M3 (Homo sapiens, UniProt P20309), sequence (P20309 whole entry): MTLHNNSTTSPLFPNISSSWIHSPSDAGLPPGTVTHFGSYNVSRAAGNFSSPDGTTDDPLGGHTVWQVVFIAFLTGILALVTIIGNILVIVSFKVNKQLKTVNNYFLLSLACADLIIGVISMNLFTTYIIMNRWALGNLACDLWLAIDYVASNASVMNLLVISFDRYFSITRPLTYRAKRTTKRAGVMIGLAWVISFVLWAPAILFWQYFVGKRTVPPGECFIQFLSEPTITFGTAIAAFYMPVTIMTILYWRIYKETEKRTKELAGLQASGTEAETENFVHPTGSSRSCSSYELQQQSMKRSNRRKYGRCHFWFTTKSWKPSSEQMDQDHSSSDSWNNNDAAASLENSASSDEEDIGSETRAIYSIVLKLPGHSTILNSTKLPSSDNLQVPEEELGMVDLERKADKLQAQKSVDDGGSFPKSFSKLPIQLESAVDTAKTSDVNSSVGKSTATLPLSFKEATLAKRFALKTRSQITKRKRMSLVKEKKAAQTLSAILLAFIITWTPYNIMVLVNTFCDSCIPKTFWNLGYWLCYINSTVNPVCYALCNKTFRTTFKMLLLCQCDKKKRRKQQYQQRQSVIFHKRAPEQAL
Procedure, shortened: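 Nonspecific binding defined with atropine 1 µM; eight total-binding replicates per plate. Incubated at room temperature at least 16 h to equilibrium before counting; n ≥ 2.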

[10] = Intrinsic clearance in human liver microsomes; assay type: ADME; details: read-out: CLH

| SMILES | EC50 [1] [µg/kg] | inhibition (INH) [2] [%] | inhibition (INH) [3] [%] | ED80 [4] [µg/kg] | selectivity ratio [5] | half-life [6] [h] | Kb [7] [pM] | fraction unbound [8] | IC50 [9] [pM] | microsomal CLint [10] [µL/min/mg] |
| --- | --- | --- | --- | --- | --- | --- | --- | --- | --- | --- |
| C[N+]1(C)[C@@H]2C[C@@H](OC(=O)C(O)(c3cccs3)c3cccs3)C[C@H]1[C@@H]1O[C@@H]12.O.[Br-] [TIOTROPIUM BROMIDE] | < 0.3 | 69 | >80 | 0.3 |  |  |  |  |  |  |
| O=C(C[N+]12CCC(CC1)[C@@H](OC(=O)C1(C3=CC=CC3)CCCCCC1)C2)Nc1cnccn1 | > 10 | 73 | 88 | 1 | ≥ 10 | 23 | 126 | 0.075 | < 126 | 43 |
| O=C(O[C@H]1C[N+]2(CCCc3ccncc3)CCC1CC2)C1(C2=CC=CC2)CCCCCC1 |  |  | 0 | 1 |  | 19 | 126 | 0.12 | < 39.8 | 57 |
| Cc1cc(CCC[N+]23CCC(CC2)[C@@H](OC(=O)C2(C4=CC=CC4)CCCCCC2)C3)ccn1 |  |  | 0 | 1 |  | 43.7 | 158 | 0.03 | < 31.6 | 135 |
| O=C(O[C@H]1C[N+]2(Cc3nnc(-c4ccccc4)o3)CCC1CC2)C1(C2=CC=CC2)CCCCCC1 | > 30 | 0 |  | 3 |  | 22 | 200 | 0.035 | 316 | 97 |
| Cc1cc(NC(=O)C[N+]23CCC(CC2)[C@@H](OC(=O)C2(C4=CC=CC4)CCCCCC2)C3)no1 | > 30 |  | 56 | 3 | ≥ 10 | 26.6 | 251 | 0.03 | 158 | 26 |
| O=C(C[N+]12CCC(CC1)[C@@H](OC(=O)C1(C3=CC=CC3)CCCCCC1)C2)Nc1ccccn1 | > 30 | 84 |  | 1 | ≥ 10 | 25.6 | 398 | 0.04 | 158 | 55 |
| O=C(O[C@H]1C[N+]2(Cc3cc(-c4ccccc4)no3)CCC1CC2)C1(C2=CC=CC2)CCCCCC1 | > 30 | 0 |  | 3 |  | 16.5 | 316 | 0.01 | 251 | 63 |
| O=C(C[N+]12CCC(CC1)[C@@H](OC(=O)C1(C3=CC=CC3)CCCCCC1)C2)Nc1ccon1 | > 10 |  | 0 | 1 |  | 19 | 20 | 0.18 | < 63.1 | 150 |
| O=C(O[C@H]1C[N+]2(Cc3nc(-c4ccccc4)no3)CCC1CC2)C1(C2=CC=CC2)CCCCCC1 |  | 0 |  | 3 |  | 17 | 398 | 0.01 | 158 | 102 |
| O=C(C[N+]12CCC(CC1)[C@@H](OC(=O)C1(C3=CC=CC3)CCCCCC1)C2)Nc1ccc(Cl)nn1 | > 30 |  | 89 | 3 | ≥ 10 | 56.7 | 200 | 0.04 | 200 |  |
| O=C(O[C@H]1C[N+]2(CCCOc3ccccc3)CCC1CC2)C1(C2=CC=CC2)CCCCCC1 |  |  | 31 | 3 |  | 10.2 | 794 | 0.085 | 63.1 | 75 |
